Experimental findings from paper PMC10362274 (iScience, 2023) are described below.

The test system of data set [1] is MAGE-A10-specific CD8^+ T cell clones. Nature of the data set: Standard 4-h 51Chromium release assay, peptide-pulsed T2 cells. The format is cell-based, human. Conditions: n = 3 MAGE-A10-specific CD8^+ T cells; no titration of the antigenic peptides.
The test system of data set [2] is Tyr369-377-specific CD8^+ T cell clones. Nature of the data set: IFNγ secretion assay. The format is cell-based, human. The following applies: 1/1 ratio with pulsed T2 cells, 24 h co-culture, ELISA, duplicates. Put shortly: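 Tyrosinase-specific CD8+ T cell clones came from HLA-A2 tetramer sorting and limiting dilution. They were grown in RPMI with 8% pooled human serum and 150 IU/ml IL-2 at 37°C, 5% CO2. Clones were co-cultured 1:1 for 24 h with T2 cells pulsed with serial dilutions of native or oxidized peptide, in duplicate. IFNγ was measured by ELISA against an exponential standard curve.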

The nature of data set [3]: HPLC oxidation profiling of the YMD peptide using hydrogen peroxide. The class given is physicochemical. A digest of the protocol:
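Synthetic test peptide (~155 μM in LC-MS water) oxidized with varying hydrogen peroxide levels for 30 min at 4°C. For time courses, similar peptide level in 0.1% formic acid/2% acetonitrile with hydrogen peroxide in excess (120 mM), treated as constant for pseudo-first-order fitting. Forms resolved by RP-HPLC, fractions verified by offline MS/MS; triplicate points.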

Data set [4] concerns the target HLA-A∗02:01 (Homo sapiens, UniProt P04439, D140Y/D185E/D98H/E176V/E277Q/G131W/G231S/I119V/I121R/I166T/I218V/L300P/L318F/N151K/N90K/P208A/P217A/Q86G/Q94H/R138H/R169H/T345S). The following applies: refolded complex, ELISA.
For data set [5], the system named is Tyr369-377-specific CD8^+ T cell clones. Briefly: Standard 4-h 51Chromium release assay, peptide-pulsed T2 cells. The class given is cell-based, human. The following applies: EC50 = peptide concentration giving 50% maximal killing; across YMD-specific CD8^+ T cell clones.

Turning to “MAGE-A10_OX: oxidized form of MAGE-A10 254-262 peptide (GLYDGMEHL; not fully specified; oxidized Met (the underlined M of GLYDGMEHL; sulfoxide or sulfone not stated))”, in data set [1], the “EC50 compared with the native peptide” value is given as “slightly increased”.
As to M2SO: Met2 sulfoxide of the YMD peptide, in data set [2], the “IFNγ released compared with native” value is “no significant differences”.
With YMDGTMSQV [N], the “time for 50% of the peptide to oxidize” value in data set [3] (120 mM hydrogen peroxide, 4°C, pseudo-first-order kinetics, RP-HPLC UV 275 nm) was around 20 min. The “fraction of the total found as complete oxidized to sulfone forms” value in data set [3] (3 M hydrogen peroxide, after 10 days, RP-HPLC peak quantification) is around 66%. The “transformation of the peptide to sulfoxide forms” value in data set [3] (hydrogen peroxide 600 mM or higher, 30 min, 4°C, RP-HPLC UV 275 nm) was “almost complete transformation”.
YM2SODGTM6SOSQV [M2SOM6SO]: in data set [4], the “stability of the HLA-A∗02:01-peptide complex at t0 compared with HLA-A∗02:01-N” value is “more stable at t0”. In addition, in data set [5], the “EC50 compared with the native peptide” value is on record as “significant lower values”. For the same substance, the “IFNγ released compared with native” value in data set [2] is recorded as “released more IFNγ”.
M6SO: Met6 sulfoxide of the YMD peptide: the “EC50 compared with the native peptide” value in data set [5] was “significant lower values”. In addition, in data set [2], the “IFNγ released compared with native” value was “released more IFNγ”.
